Measurements from ChEMBL document CHEMBL2331396, “Exploration of 1-(3-chloro-4-(4-oxo-4H-chromen-2-yl)phenyl)-3-phenylurea derivatives as selective dual inhibitors of Raf1 and JNK1 kinases for anti-tumor treatment” (Bioorg Med Chem, 2013).
pIC50: −log10 of the molar value. Activity calls are given as the source filed them. The calls are words filed in the database; no cut-off is given here.

Tests used:
[1] = test system: HepG2; experiment: Cell cycle arrest in human HepG2 cells assessed as cells at G2+M phase at 10 uM measured after 48 hrs by flow cytometric analysis; type: functional
[2] = test system: HepG2; experiment: Cell cycle arrest in human HepG2 cells assessed as cells at S phase at 10 uM measured after 48 hrs by flow cytometric analysis; type: functional
[3] = test system: HepG2; experiment: Cell cycle arrest in human HepG2 cells assessed as cells at G0/G1 phase at 10 uM measured after 48 hrs by flow cytometric analysis; type: functional
[4] = test system: HepG2; experiment: Cell cycle arrest in human HepG2 cells assessed as cells at G2+M phase at 10 uM measured after 36 hrs by flow cytometric analysis; type: functional
[5] = test system: HepG2; experiment: Cell cycle arrest in human HepG2 cells assessed as cells at S phase at 10 uM measured after 36 hrs by flow cytometric analysis; type: functional
[6] = test system: HepG2; experiment: Cell cycle arrest in human HepG2 cells assessed as cells at G0/G1 phase at 10 uM measured after 36 hrs by flow cytometric analysis; type: functional
[7] = test system: HepG2; experiment: Cell cycle arrest in human HepG2 cells assessed as cells at G2+M phase at 10 uM measured after 24 hrs by flow cytometric analysis; type: functional
[8] = test system: HepG2; experiment: Cell cycle arrest in human HepG2 cells assessed as cells at S phase at 10 uM measured after 24 hrs by flow cytometric analysis; type: functional
[9] = test system: HepG2; experiment: Cell cycle arrest in human HepG2 cells assessed as cells at G0/G1 phase at 10 uM measured after 24 hrs by flow cytometric analysis; type: functional
[10] = test system: HepG2; experiment: Cell cycle arrest in human HepG2 cells assessed as cells at G2+M phase at 10 uM measured after 12 hrs by flow cytometric analysis; type: functional
[11] = test system: HepG2; experiment: Cell cycle arrest in human HepG2 cells assessed as cells at S phase at 10 uM measured after 12 hrs by flow cytometric analysis; type: functional
[12] = test system: HepG2; experiment: Cell cycle arrest in human HepG2 cells assessed as cells at G0/G1 phase at 10 uM measured after 12 hrs by flow cytometric analysis; type: functional
[13] = test system: HepG2; experiment: Induction of human HepG2 cells assessed as early apoptotic cells at 10 uM measured after 48 hrs by Annexin VFITC/PI assay; type: functional
[14] = test system: HepG2; experiment: Induction of human HepG2 cells assessed as early apoptotic cells at 10 uM measured after 24 hrs by Annexin VFITC/PI assay; type: functional
[15] = test system: HepG2; experiment: Induction of human HepG2 cells assessed as early apoptotic cells at 10 uM measured after 36 hrs by Annexin VFITC/PI assay; type: functional
[16] = test system: HepG2; experiment: Induction of human HepG2 cells assessed as early apoptotic cells at 10 uM measured after 12 hrs by Annexin VFITC/PI assay; type: functional
[17] = test system: HepG2; experiment: Induction of human HepG2 cells assessed as late apoptotic cells at 10 uM measured after 48 hrs by Annexin VFITC/PI assay; type: functional
[18] = test system: HepG2; experiment: Induction of human HepG2 cells assessed as late apoptotic cells at 10 uM measured after 36 hrs by Annexin VFITC/PI assay; type: functional
[19] = test system: HepG2; experiment: Induction of human HepG2 cells assessed as late apoptotic cells at 10 uM measured after 24 hrs by Annexin VFITC/PI assay; type: functional
[20] = test system: HepG2; experiment: Induction of human HepG2 cells assessed as late apoptotic cells at 10 uM measured after 12 hrs by Annexin VFITC/PI assay; type: functional
[21] = Cytotoxicity against human HL7702 cells assessed as inhibition rate at 100 uM measured after 48 hrs by MTT assay; type: cell-based, L02; details: read-out: INH
How it was run: (§1)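 Normal liver cells were grown in DMEM with 10% FBS plus penicillin/streptomycin at 37 °C, 5% CO₂. They were seeded at 5 × 10⁵ cells/mL and incubated 24 h. Compounds from DMSO stock were added at final 50 or 100 µM (DMSO <1%), in triplicate, for 48 h. MTT was added for 4 h, formazan dissolved in DMSO, A495 read, and inhibition rate calculated.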

[22] = Cytotoxicity against human QSG7701 cells assessed as inhibition rate at 100 uM measured after 48 hrs by MTT assay; type: cell-based; details: read-out: INH; how it was run: as §1
[23] = Cytotoxicity against human HL7702 cells assessed as inhibition rate at 50 uM measured after 48 hrs by MTT assay; type: cell-based, L02; details: read-out: INH; how it was run: as §1
[24] = Cytotoxicity against human QSG7701 cells assessed as inhibition rate at 50 uM measured after 48 hrs by MTT assay; type: cell-based; details: read-out: INH; how it was run: as §1
[25] = test system: HCT-116; experiment: Antiproliferative activity against human HCT116 cells assessed as growth inhibition measured after 48 hrs by MTT assay; type: functional, cell-based; details: HCT-116, 48 h
How it was run: (§2)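 Compounds dissolved in DMSO and diluted in medium to final 0.5–50 µM (final DMSO <1%). Cells were grown in DMEM with 10% FBS, penicillin and streptomycin at 37 °C, 5% CO₂. They were seeded at 5 × 10⁵ cells/mL, incubated 24 h, then treated in triplicate per concentration for 48 h. MTT was added for 4 h, formazan dissolved in DMSO, absorbance read at 495 nm, and IC50 derived.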

[26] = test system: A549; experiment: Antiproliferative activity against human A549 cells assessed as growth inhibition measured after 48 hrs by MTT assay; type: functional, cell-based; details: A549, 48 h; how it was run: as §2
[27] = test system: HepG2; experiment: Antiproliferative activity against human HepG2 cells assessed as growth inhibition measured after 48 hrs by MTT assay; type: functional, cell-based; details: HepG2, 48 h; how it was run: as §2
[28] = target: Mitogen-activated protein kinase 8 (Homo sapiens) (UniProt P45983); experiment: Inhibition of JNK1 in human HepG2 cells assessed as inhibition of methyl methane sulfonate-induced c-Jun phosphorylation at 100 uM measured after 2 hrs by Western blot analysis; type: cell-based
Sequence of Mitogen-activated protein kinase 8 (Homo sapiens) (P45983 whole entry): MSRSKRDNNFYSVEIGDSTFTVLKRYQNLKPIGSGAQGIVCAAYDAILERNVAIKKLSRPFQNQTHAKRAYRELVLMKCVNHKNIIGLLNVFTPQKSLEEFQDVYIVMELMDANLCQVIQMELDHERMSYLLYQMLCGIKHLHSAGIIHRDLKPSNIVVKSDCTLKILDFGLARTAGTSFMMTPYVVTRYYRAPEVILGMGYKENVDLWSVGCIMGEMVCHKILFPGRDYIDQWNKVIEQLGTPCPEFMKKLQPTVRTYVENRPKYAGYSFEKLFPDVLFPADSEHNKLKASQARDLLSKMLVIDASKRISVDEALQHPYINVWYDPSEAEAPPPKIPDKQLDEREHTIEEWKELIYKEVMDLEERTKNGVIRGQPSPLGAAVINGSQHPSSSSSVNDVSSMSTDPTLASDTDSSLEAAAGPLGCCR
How it was run: (§3)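 Cells were lysed on ice for 50 min in HEPES pH 7.9/KCl/EDTA/NP-40 buffer with Na₃VO₄, NaF and protease inhibitors. Protein was quantified by Coomassie, run on 15% SDS-PAGE and transferred to PVDF. Membranes were blocked in 5% milk for 2 h and probed with total/phospho ERK1/2 or c-Jun antibodies for 2 h at room temperature. Detection was by HRP secondary antibody and chemiluminescence.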

[29] = target: Mitogen-activated protein kinase 8 (Homo sapiens) (UniProt P45983); experiment: Inhibition of JNK1 in human HepG2 cells assessed as c-Jun phosphorylation at 10 uM measured after 2 hrs by Western blot analysis; type: cell-based; how it was run: as §3
[30] = target: RAF proto-oncogene serine/threonine-protein kinase (Homo sapiens) (UniProt P04049); experiment: Inhibition of Raf1 in human HepG2 cells assessed as ERK1/2 phosphorylation at 10 uM measured after 2 hrs by Western blot analysis; type: cell-based; details: in the assay text read “4 hrs” for “2 hrs”; how it was run: as §3
Sequence of RAF proto-oncogene serine/threonine-protein kinase (Homo sapiens) (P04049 whole entry): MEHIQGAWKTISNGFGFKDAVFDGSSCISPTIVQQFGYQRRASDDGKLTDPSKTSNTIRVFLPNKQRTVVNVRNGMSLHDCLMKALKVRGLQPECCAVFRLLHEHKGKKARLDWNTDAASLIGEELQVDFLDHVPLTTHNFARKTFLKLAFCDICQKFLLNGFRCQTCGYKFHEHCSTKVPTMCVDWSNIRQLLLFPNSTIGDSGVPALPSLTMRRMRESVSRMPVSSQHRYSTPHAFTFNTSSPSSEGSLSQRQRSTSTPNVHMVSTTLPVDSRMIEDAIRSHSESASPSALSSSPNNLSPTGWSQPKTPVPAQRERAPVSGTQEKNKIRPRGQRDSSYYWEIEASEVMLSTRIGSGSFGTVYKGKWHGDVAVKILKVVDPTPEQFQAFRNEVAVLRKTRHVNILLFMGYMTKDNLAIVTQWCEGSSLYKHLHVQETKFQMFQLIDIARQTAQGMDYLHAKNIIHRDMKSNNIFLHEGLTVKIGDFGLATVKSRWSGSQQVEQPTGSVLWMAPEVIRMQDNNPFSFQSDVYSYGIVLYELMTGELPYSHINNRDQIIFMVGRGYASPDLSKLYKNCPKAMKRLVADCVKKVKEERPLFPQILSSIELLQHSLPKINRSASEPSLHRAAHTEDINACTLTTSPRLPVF

[31] = target: Mitogen-activated protein kinase 3 (Homo sapiens) (UniProt P27361); experiment: Inhibition of ERK1 (unknown origin) at 50 uM
Sequence of Mitogen-activated protein kinase 3 (Homo sapiens) (P27361 whole entry): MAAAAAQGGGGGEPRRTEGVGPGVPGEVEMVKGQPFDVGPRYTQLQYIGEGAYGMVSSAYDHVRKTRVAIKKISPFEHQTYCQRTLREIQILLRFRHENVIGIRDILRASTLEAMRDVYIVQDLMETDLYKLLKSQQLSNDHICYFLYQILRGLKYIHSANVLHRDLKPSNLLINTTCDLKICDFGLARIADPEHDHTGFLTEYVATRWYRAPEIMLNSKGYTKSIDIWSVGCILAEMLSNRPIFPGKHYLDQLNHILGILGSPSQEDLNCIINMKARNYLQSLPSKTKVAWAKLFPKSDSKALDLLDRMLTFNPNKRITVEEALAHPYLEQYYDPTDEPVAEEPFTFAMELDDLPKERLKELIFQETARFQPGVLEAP
How it was run: (§4)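 Luminescent Kinase-Glo Plus assay. Enzyme, substrate, ATP and compound were mixed in pH 7.4 buffer containing 25 mM HEPES and 10 mM MgCl2, then incubated at 30 °C for 1 h. An equal volume of Kinase-Glo Plus reagent stopped the reaction before luminescence was read. Signal tracks remaining ATP and runs inversely to kinase activity; results are given as percent inhibition.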

[32] = target: RAF proto-oncogene serine/threonine-protein kinase (Homo sapiens) (UniProt P04049); experiment: Inhibition of Raf1 (unknown origin) at 50 uM
How it was run: (§5)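 Kinase-Glo Plus luminescent assay. Enzyme, substrate, ATP and compound were mixed in 25 mM HEPES pH 7.4 with 10 mM MgCl₂ and incubated 1 h at 30 °C. The reaction was stopped with an equal volume of Kinase-Glo Plus reagent. Luminescence reflects remaining ATP, inversely related to kinase activity, and is reported as percent inhibition at a single concentration.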

[33] = target: Mitogen-activated protein kinase 8 (Homo sapiens) (UniProt P45983); experiment: Inhibition of JNK1 (unknown origin) at 50 uM; how it was run: as §4
[34] = target: Mitogen-activated protein kinase 14 (Homo sapiens) (UniProt Q16539); experiment: Inhibition of p38-alpha (unknown origin) at 50 uM; how it was run: as §5
Sequence of Mitogen-activated protein kinase 14 (Homo sapiens) (Q16539 whole entry): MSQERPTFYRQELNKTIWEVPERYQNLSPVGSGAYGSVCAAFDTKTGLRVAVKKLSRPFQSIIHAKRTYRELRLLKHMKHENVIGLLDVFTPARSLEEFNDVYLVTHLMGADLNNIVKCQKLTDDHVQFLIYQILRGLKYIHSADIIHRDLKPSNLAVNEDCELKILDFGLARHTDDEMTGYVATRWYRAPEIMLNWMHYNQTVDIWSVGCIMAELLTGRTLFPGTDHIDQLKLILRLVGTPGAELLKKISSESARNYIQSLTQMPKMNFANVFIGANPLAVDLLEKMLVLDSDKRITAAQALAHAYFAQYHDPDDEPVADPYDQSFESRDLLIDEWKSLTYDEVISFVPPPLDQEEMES

[35] = target: Mitogen-activated protein kinase 1 (Homo sapiens) (UniProt P28482); details: at 50 µM
Sequence of Mitogen-activated protein kinase 1 (Homo sapiens) (P28482 whole entry): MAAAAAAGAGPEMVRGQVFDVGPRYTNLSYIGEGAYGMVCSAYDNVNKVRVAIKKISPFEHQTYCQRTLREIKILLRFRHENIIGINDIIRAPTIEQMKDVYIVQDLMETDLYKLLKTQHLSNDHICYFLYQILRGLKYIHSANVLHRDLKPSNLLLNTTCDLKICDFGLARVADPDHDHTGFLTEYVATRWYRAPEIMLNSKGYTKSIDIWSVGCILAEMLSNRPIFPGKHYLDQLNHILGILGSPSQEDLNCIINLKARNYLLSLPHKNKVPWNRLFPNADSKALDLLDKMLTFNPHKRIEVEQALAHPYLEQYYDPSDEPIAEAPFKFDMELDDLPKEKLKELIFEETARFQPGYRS

[36] = target: Mitogen-activated protein kinase 14 (Homo sapiens) (UniProt Q16539); experiment: Inhibition of p38-alpha (unknown origin) at 100 uM; how it was run: as §5

## CCc1ccc2oc(-c3ccc(NC(=O)Nc4ccc(Cl)cc4)cc3Cl)cc(=O)c2c1
[1]
  Activity: 13.43%
[2]
  Activity: 20.57%
[3]
  Activity: 52.83%
[4]
  Activity: 9.14%
[5]
  Activity: 24.69%
[6]
  Activity: 52.83%
[7]
  Activity: 9.38%
[8]
  Activity: 21.77%
[9]
  Activity: 62.29%
[10]
  Activity: 8.81%
[11]
  Activity: 19.92%
[12]
  Activity: 69.43%
[13]
  Activity: 0.55%
[14]
  Activity: 0.44%
[15]
  Activity: 0.46%
[16]
  Activity: 0.27%
[17]
  Activity: 1.28%
[18]
  Activity: 1.37%
[19]
  Activity: 1.2%
[20]
  Activity: 1.22%
[21]
  cytotoxicity at 48 h, 100 µM: 28.3%
[22]
  cytotoxicity at 48 h, 100 µM: 31.8%
[23]
  cytotoxicity at 48 h, 50 µM: 18.7%
[24]
  cytotoxicity at 48 h, 50 µM: 23.7%
[25]
  pIC50: 4.54
[26]
  pIC50: < 4.30
[27]
  pIC50: 5.08
[28]
  inhibition: Active
[29]
  inhibition: inactive
[30]
  inhibition: Active
[31]
  inhibition: inactive
[32]
  inhibition: 65.6%
[33]
  inhibition: 67.4%
[34]
  inhibition: 13.5%
[35]
  inhibition: inactive

## CCc1ccc2oc(-c3ccc(N)cc3Cl)cc(=O)c2c1
[36]
  inhibition: 14.5%
[32]
  inhibition: 27%

## Nc1ccc(-c2cc(=O)c3ccc(O)cc3o2)c(Cl)c1
[32]
  inhibition: inactive
[34]
  inhibition: inactive

## CCc1ccc2oc(-c3ccc(NC(=O)Cc4cccc(F)c4)cc3Cl)cc(=O)c2c1
[21]
  cytotoxicity at 48 h, 100 µM: 44.6%
[22]
  cytotoxicity at 48 h, 100 µM: 27.4%
[23]
  cytotoxicity at 48 h, 50 µM: 20.4%
[24]
  cytotoxicity at 48 h, 50 µM: 22.4%
[25]
  pIC50: < 4.30
[26]
  pIC50: < 4.30
[27]
  pIC50: 4.70

## O=C(Nc1cccc(Cl)c1)Nc1ccc(-c2cc(=O)c3ccc(O)cc3o2)c(Cl)c1
[21]
  cytotoxicity at 48 h, 100 µM: 83.8%
[22]
  cytotoxicity at 48 h, 100 µM: 43.2%
[23]
  cytotoxicity at 48 h, 50 µM: 80.2%
[24]
  cytotoxicity at 48 h, 50 µM: 34.6%
[25]
  pIC50: 4.59
[26]
  pIC50: 4.77
[27]
  pIC50: 4.91

## COc1ccc2oc(-c3ccc(NC(=O)Nc4cccc(Cl)c4)cc3Cl)cc(=O)c2c1
[21]
  cytotoxicity at 48 h, 100 µM: 40.6%
[22]
  cytotoxicity at 48 h, 100 µM: 30.1%
[23]
  cytotoxicity at 48 h, 50 µM: 35.7%
[24]
  cytotoxicity at 48 h, 50 µM: 15.9%
[25]
  pIC50: 5.02
[26]
  pIC50: 4.96
[27]
  pIC50: 4.58

## CNC(=O)c1cc(Oc2ccc(NC(=O)Nc3ccc(Cl)c(C(F)(F)F)c3)cc2)ccn1 [SORAFENIB]
[21]
  cytotoxicity at 48 h, 100 µM: 20.2%
[22]
  cytotoxicity at 48 h, 100 µM: 23.2%
[23]
  cytotoxicity at 48 h, 50 µM: 5.3%
[24]
  cytotoxicity at 48 h, 50 µM: 4.2%
[25]
  pIC50: 5.64
[26]
  pIC50: 5.35
[27]
  pIC50: 5.30
[32]
  inhibition: 101%
